Reference: ChEMBL document CHEMBL1151213, “Yucca schidigera bark: phenolic constituents and antioxidant activity” (J Nat Prod, 2004)

How the values were obtained:
Type in all cases: functional
[1] = Antioxidant activity against beta-carotene and linoleic acid assessed as inhibition of bleaching of beta-carotene at 120 mins by autooxidation assay; parameters: concentration or dose not given beside the values
Procedure, shortened: (§1)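 Heat-induced oxidation of an aqueous emulsion of β-carotene, linoleic acid and Tween 20, held at 50 °C for 3 h. β-Carotene bleaching was followed by A470 at intervals. AA = [1 − (A0 − At)/(A00 − A0t)] × 100, taking absorbances with and without test sample at start and at time t. Run in triplicate; BHT served as positive control.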

[2] = Antioxidant activity against beta-carotene and linoleic acid assessed as inhibition of bleaching of beta-carotene at 60 mins by autooxidation assay; parameters: concentration or dose not given beside the values; procedure, shortened: as §1
[3] = Antioxidant activity against ABTS radical assessed as TEAC units
Procedure, shortened: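 ABTS radical cation solution diluted in PBS pH 7.4 to A734 0.70, equilibrated at 30 °C. Samples in methanol at 0.3, 0.5, 1, 1.5 and 2 mM; reaction started by adding diluted ABTS to sample. Percent inhibition of A734 versus methanol blank plotted against concentration, in triplicate. Value is Trolox concentration with the same capacity as 1 mM sample.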

Structure (SMILES): COc1c(O)cc(/C=C/c2cc(O)cc(O)c2)c2c1OC(=O)[C@@]21c2c(O)cc(O)cc2O[C@@H]1c1ccc(O)cc1
- Activity [1]: 79.3%
- Activity [2]: 74.3%
- Activity [3]: 1.85 mM

Structure (SMILES): COc1c(O)cc(/C=C/c2cc(O)cc3c2[C@@]2(C(=O)O3)c3c(O)cc(O)cc3O[C@@H]2c2ccc(O)cc2)cc1O
- Activity [1]: 71.7%
- Activity [2]: 59.5%
- Activity [3]: 1.6 mM

Structure (SMILES): O=c1c(O)c(-c2ccc(O)c(O)c2)oc2cc(O)cc(O)c12
- Activity [3]: 2.6 mM

Structure (SMILES): O=C1Oc2cc(O)cc(/C=C/c3ccc(O)cc3)c2[C@]12c1c(O)cc(O)cc1O[C@@H]2c1ccc(O)cc1
- Activity [1]: 72.1%
- Activity [2]: 76.3%
- Activity [3]: 1.09 mM

Structure (SMILES): O=C1Oc2cc(O)c3c(c2[C@]12c1c(O)cc(O)cc1O[C@@H]2c1ccc(O)cc1)O[C@H](c1ccc(O)cc1)[C@H](O)C3
- Activity [1]: 51%
- Activity [2]: 24.4%
- Activity [3]: 1.79 mM

Structure (SMILES): Oc1ccc(/C=C/c2cc(O)cc(O)c2)cc1
- Activity [1]: 45.9%
- Activity [2]: 24.9%
- Activity [3]: 1.9 mM

Structure (SMILES): O=C1[C@@H](c2ccc(O)cc2)Oc2cc(O)cc(O)c2[C@@]12c1c(O)cc(O)cc1[C@H](O)[C@H]2c1ccc(O)cc1
- Activity [1]: 43.4%
- Activity [2]: 40.6%
- Activity [3]: 1.04 mM

Structure (SMILES): O=C1Oc2cc(O)cc(/C=C/c3ccc(O)cc3)c2[C@@]12c1c(O)cc(O)cc1O[C@@H]2c1ccc(O)cc1
- Activity [1]: 72.1%
- Activity [2]: 52.6%
- Activity [3]: 0.96 mM

Structure (SMILES): COc1c(O)cc(/C=C/c2cc(O)cc3c2[C@]2(C(=O)O3)c3c(O)cc(O)cc3O[C@@H]2c2ccc(O)cc2)cc1O
- Activity [1]: 66.2%
- inhibition [2]: 66.4%
- Activity [3]: 1.42 mM

Structure (SMILES): COc1c(O)cc(/C=C/c2cc(O)cc(O)c2)cc1O
- Activity [1]: 2.9%
- Activity [2]: 3.1%
- Activity [3]: 2.25 mM
